{"source": "PubChem BioAssay AID488811", "about": "(Sanford-Burnham Center for Chemical Genomics, 2010)", "note": "The source made the active and inactive calls.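 Rule for the calls: active = mean EC50 below 10 µM; inactive = the rest.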"}
{"target": "Apelin receptor (Homo sapiens) (UniProt P35414)", "sequence (P35414 whole entry, looked up, the tested form may be a part)": "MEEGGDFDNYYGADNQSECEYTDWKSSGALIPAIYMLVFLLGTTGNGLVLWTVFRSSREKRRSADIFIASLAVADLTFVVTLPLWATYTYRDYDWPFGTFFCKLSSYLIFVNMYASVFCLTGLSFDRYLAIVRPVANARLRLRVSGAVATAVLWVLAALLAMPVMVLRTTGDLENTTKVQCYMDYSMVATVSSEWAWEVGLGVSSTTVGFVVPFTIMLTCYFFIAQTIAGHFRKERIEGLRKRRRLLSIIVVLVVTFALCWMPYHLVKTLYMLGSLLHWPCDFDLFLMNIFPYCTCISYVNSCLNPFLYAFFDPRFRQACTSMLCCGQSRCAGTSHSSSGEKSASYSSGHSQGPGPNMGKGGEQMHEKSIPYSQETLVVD", "assay": "apelin receptor activator analogs – cell-based, luminescence, SAR follow-up (AID 488811)", "conditions": "CHO-K1 AGTRL-1 PathHunter beta-arrestin", "procedure,_shortened": "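Test system – CHO-K1 cells with ProLink-tagged APJ and β-arrestin–β-gal acceptor fusion · Compound dosing – serially dosed compounds from 2 mM DMSO stocks · Schedule – cells seeded overnight, compounds 90 min at 25 °C, dark · Technique – β-gal complementation luminescence, 60 min reagent incubation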"}
{"smiles": "CCc1c(O)nc(SC)n(C2CCCCC2)c1=O", "EC50": "> 79 µM (inactive)"}
{"smiles": "CC1=C(C)C(=NOS(=O)(=O)c2ccc(C)cc2)C=CC1=O", "EC50": "> 79 µM (inactive)"}
{"smiles": "CCCSc1nc(O)c(CC)c(=O)n1C(C)CC", "note": "(stereo not drawn)", "EC50": "inactive"}
{"smiles": "CCSc1nc(O)c(CC)c(=O)n1C1CCCCC1", "EC50": "> 79 µM (inactive)"}
{"smiles": "CC1=C/C(=N\\OS(=O)(=O)c2ccc(Cl)cc2)C=CC1=O", "EC50": "> 79 µM (inactive)"}
{"smiles": "CC1=CC(=O)C(C(C)C)=CC1=NOS(=O)(=O)c1ccccc1", "EC50": "5.74 µM"}
{"smiles": "COc1ccc(S(=O)(=O)ON=C2C=C(C)C(=O)C(C)=C2)cc1", "EC50": "2.56 µM"}
{"smiles": "CCSc1nc(O)c(CC)c(=O)n1C(C)CC", "note": "(stereo not drawn)", "EC50": "inactive"}
{"smiles": "CC1=CC(=NOS(=O)(=O)c2ccccc2)C(C(C)C)=CC1=O", "EC50": "7.43 µM"}
{"smiles": "CCCCSc1nc(O)c(CC)c(=O)n1C1CCCCC1", "EC50": "> 79 µM (inactive)"}
{"smiles": "C=CCn1c(SCc2ccccc2)nc(O)c(CC)c1=O", "EC50": "> 79 µM (inactive)"}
{"smiles": "CC1=CC(=O)C=C(C)C1=NOS(=O)(=O)c1ccccc1", "EC50": "> 79 µM (inactive)"}
{"smiles": "COc1ccc(S(=O)(=O)O/N=C2\\C=C(C(C)C)C(=O)C=C2C)cc1", "EC50": "4.93 µM"}
{"smiles": "O=S(=O)(Nc1nc(-c2ccccc2)cs1)c1ccc(Cl)cc1", "EC50": "> 79 µM (inactive)"}
{"smiles": "CCN1/C(=C\\C=C2/SC(=S)N(C)C2=O)Sc2ccccc21", "EC50": "> 79 µM (inactive)"}
{"smiles": "CC1=C/C(=N/OS(=O)(=O)c2ccc(C)cc2)C(C(C)C)=CC1=O", "EC50": "9.9 µM"}
{"smiles": "CCN1/C(=C/C(=O)c2sc(=S)n(CC)c2O)Sc2ccccc21", "EC50": "> 79 µM (inactive)"}
{"smiles": "CCCCSc1nnc(NC(=O)CSc2nc3ncccc3[nH]2)s1", "EC50": "> 79 µM (inactive)"}
{"smiles": "CC1=C/C(=N/OS(=O)(=O)c2ccc(C)cc2)C=CC1=O", "EC50": "> 79 µM (inactive)"}
{"smiles": "CC1=CC(=O)C=C/C1=N\\OS(=O)(=O)c1ccc(C)cc1", "EC50": "> 79 µM (inactive)"}
{"smiles": "CN(C)CCSc1nc(O)c(-c2ccccc2)c(=O)n1-c1ccccc1", "EC50": "> 79 µM (inactive)"}
{"smiles": "CC1=C/C(=N\\OS(=O)(=O)c2ccc(C)cc2)C(C)=CC1=O", "EC50": "5.4 µM"}
{"smiles": "Cc1ccc(S(=O)(=O)Nc2nc(-c3ccccc3)cs2)cc1", "EC50": "> 79 µM (inactive)"}
{"smiles": "C=CCSc1nc(O)c(CC)c(=O)n1C(C)CC", "note": "(stereo not drawn)", "EC50": "inactive"}
{"smiles": "CCc1c(O)nc(SC(C)CC)n(C(C)CC)c1=O", "note": "(stereo not drawn)", "EC50": "inactive"}
{"smiles": "C=CCSc1nc(O)c(CC)c(=O)n1-c1ccc(C)cc1", "EC50": "> 79 µM (inactive)"}
{"smiles": "CC1=CC(=O)C(C(C)C)=C/C1=N/OS(=O)(=O)c1ccccc1", "EC50": "5.98 µM"}
{"smiles": "C=CCSc1nc(O)c(CC)c(=O)n1C1CCCCC1", "EC50": "> 79 µM (inactive)"}
{"smiles": "CCc1c(O)n(C2CCCCC2)c(=S)[nH]c1=O", "EC50": "> 79 µM (inactive)"}
{"smiles": "CC1=CC(=NOS(=O)(=O)c2ccccc2)C=C(C)C1=O", "EC50": "2.5 µM"}
{"smiles": "CSc1nc(=O)cc(N)n1-c1ccc(C)cc1", "EC50": "> 79 µM (inactive)"}
{"smiles": "CCc1c(O)nc(SC)n(C(C)CC)c1=O", "note": "(stereo not drawn)", "EC50": "> 79 µM (inactive)"}
{"smiles": "CCc1c(O)nc(SCc2ccccc2)n(C2CCCCC2)c1=O", "EC50": "> 79 µM (inactive)"}
{"smiles": "COc1ccccc1-n1c(SCC(=O)c2ccccc2)nc(O)cc1=O", "EC50": "inactive"}
{"smiles": "CC1=CC(=NOS(=O)(=O)c2ccc(Cl)cc2)C=C(C)C1=O", "EC50": "2.9 µM"}
{"smiles": "CCN1C(c2ccccc2)=C(c2ccccc2)S/C1=C/C=C1\\SC(=S)N(C)C1=O", "EC50": "3.44 µM"}
{"smiles": "CC1=CC(=NOS(=O)(=O)c2ccccc2)C=CC1=O", "EC50": "> 79 µM (inactive)"}
{"smiles": "CCc1c(O)nc(SCc2ccccc2)n(C(C)CC)c1=O", "note": "(stereo not drawn)", "EC50": "> 79 µM (inactive)"}
{"smiles": "Cc1cc(C)n2nc3nc(N4CCOCC4)nc(-c4ccccc4)c3c2n1", "EC50": "> 79 µM (inactive)"}
{"smiles": "Cc1ccc(S(=O)(=O)ON=C2C=CC(=O)C=C2)cc1", "EC50": "> 79 µM (inactive)"}
{"smiles": "O=S(=O)(Nc1nc(-c2ccccc2)cs1)c1ccc(Br)cc1", "EC50": "> 79 µM (inactive)"}
{"smiles": "CC1=CC(=NOS(=O)(=O)c2ccc(C)cc2)C=C(C)C1=O", "EC50": "2.52 µM"}
{"smiles": "CC1=C/C(=N/OS(=O)(=O)c2ccccc2)C(C)=CC1=O", "EC50": "6.82 µM"}
